Compound activity (PubChem)
FXN GAA850 act: FXN promoter activators, primary screen, cell-based, luciferase luminescence, HEK293 lucGAA850 | activation, % at 6 µM | HEK293 lucGAA850 FXN promoter luciferase reporter, 24 h; percent of 10 µM SAHA response | 360,000 tested, 0.56% active;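 active = activation above the average of all compounds screened plus 3 SD, cutoff fixed separately per campaign, cut at about 7.5% in these data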
APJ ag: agonists of human apelin receptor APJ, primary screen, CHO-K1 cells, PathHunter beta-arrestin, luminescence; activation, % at 20 µM; 330,000 tested, 0.11% active; P35414; 0% DMSO wells, 100% apelin; AID 2520, 2010;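 active = activation more than six SD over the plate average, tested at 20 µM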
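Test system: CHO-K1 APJ beta-arrestin complementation cell line | Compound: Single test compound dose, 20 µM final, 1% DMSO | Incubation: Compound 90 min 25 °C, reagent 1 h | Measured by: beta-gal luminescence | Read-out basis: APJ–arrestin association signal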
APJ antag: antagonists of human apelin receptor APJ, primary screen, CHO-K1 cells, beta-arrestin complementation, luminescence | inhibition, % at 20 µM | AID 2521, 2010 | P35414 | 330,000 tested, 0.32% active;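 active = inhibition above about 40% at 20 µM, limit read from the data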;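 also: cells challenged with 10 nM apelin-13 agonist together with compound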
CCR6 antagonist: CCR6 receptor antagonists, primary screen, cell-based, CHO-K1, luminescence, beta-arrestin, uHTS. C-C chemokine receptor type 6 (Homo sapiens), P51684. CHO-K1 CCR6 PathHunter beta-arrestin, CCL20-stimulated. inhibition, % at 20 µM. 340,000 tested, 0.49% active. AID 493098, 2011;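 active = compounds whose inhibition of the agonist-driven luminescence signal at 20 µM reaches about 50%, limit read from the data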;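 also: cells stimulated with CCL20 at 14 nM final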
CXCR6 inh: CXCR6 receptor inhibitors, primary screen, cell-based, beta-arrestin, luminescence, CHO-K1 PathHunter, 1536-well. AID 602244, 2012. inhibition, % at 20 µM. 360,000 tested, 0.36% active. C-X-C chemokine receptor type 6 (Homo sapiens), O00574; in the data active = inhibition above about 34%, passing the limit was not always enough;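 also: antagonist mode with CXCL16 agonist at 10 nM final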
EBI2 antag: EBI2 receptor antagonists, beta-arrestin recruitment, primary screen, cell-based, luminescence, 7a,25-OHC stimulation, uHTS; AID 651636, 2012; 360,000 tested, 0.81% active; G-protein coupled receptor 183 (Homo sapiens), P32249; inhibition, % at 5 µM; 7a,25-OHC stimulated; in the data active = inhibition above about 38%;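 also: enzyme fragment complementation signal reports receptor beta-arrestin coupling in cells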
Target sequence (P32249 whole entry, looked up, the tested form may be a part): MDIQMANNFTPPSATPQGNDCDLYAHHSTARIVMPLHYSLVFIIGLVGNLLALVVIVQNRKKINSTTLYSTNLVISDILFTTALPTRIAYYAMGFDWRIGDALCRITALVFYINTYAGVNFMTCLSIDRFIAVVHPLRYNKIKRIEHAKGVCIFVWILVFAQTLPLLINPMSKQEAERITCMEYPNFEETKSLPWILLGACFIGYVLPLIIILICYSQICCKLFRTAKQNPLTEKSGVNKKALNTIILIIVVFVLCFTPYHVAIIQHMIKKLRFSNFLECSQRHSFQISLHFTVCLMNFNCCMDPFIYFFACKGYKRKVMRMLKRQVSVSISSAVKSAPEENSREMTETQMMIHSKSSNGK
EBI2 antag conf: EBI2 antagonist hit retest, beta-arrestin, confirmation, cell-based, single concentration, luminescence, 7a,25-OHC stimulation | shares compounds with EBI2 antag | 2,400 tested, 29% active | AID 651997, 2013 | inhibition, % at 5 µM | 7a,25-OHC antagonism;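 active = inhibition of at least 50%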
EBI2 agonist: EBI2 agonist activity of antagonist hits, confirmation, counter-screen for EBI2 antagonist project, cell-based, single concentration, agonist mode, luminescence; shares compounds with EBI2 antag; EBI2-expressing cells, 60 min; 0% vehicle, 100% 7α,25-dihydroxycholesterol control; activation, % at 5 µM; 2,400 tested, under 10 active;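 active = activation of at least 50%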
bGal cs: E. coli beta-galactosidase enzyme inhibition, confirmation, counter-screen for EBI2 antagonist project, biochemical, luminescence, single concentration. shares compounds with EBI2 antag. purified beta-galactosidase, luminescent Galacton Star, 15 min. inhibition, % at 5 µM. 2,400 tested, 1% active;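 active = replicate-average signal at least 3 plate SD below neutral wells, shown as high inhibition, flagging enzyme-inhibiting false positives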;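 also: higher means stronger loss of beta-gal luminescence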
Hits are given with their value. The list is not random: actives were taken first. Their share in the collection is about 2%.

`O=C(COc1ccccc1F)N1CCN(S(=O)(=O)/C=C/c2ccccc2)CC1` gave FXN GAA850 act inactive, APJ ag inactive, APJ antag inactive, CCR6 antagonist inactive, CXCR6 inh inactive, EBI2 antag 54.5, EBI2 antag conf inactive, EBI2 agonist inactive and bGal cs inactive.
CC1CCCCN1C(=O)c1ccc(C(=O)Nc2ccc(F)cc2)cc1 (centres undefined) was read as FXN GAA850 act inactive, APJ ag inactive, APJ antag inactive, CCR6 antagonist inactive, CXCR6 inh inactive, EBI2 antag 52, EBI2 antag conf inactive, EBI2 agonist inactive and bGal cs inactive.
Screening COc1ccccc1/C=C/C(=O)N1CCN(S(=O)(=O)c2cc(C)ccc2C)CC1 returned FXN GAA850 act inactive, APJ ag inactive, APJ antag inactive, CCR6 antagonist inactive, CXCR6 inh inactive, EBI2 antag 85.3, EBI2 antag conf 76.0, EBI2 agonist inactive and bGal cs inactive.
For CN1CCN(C(=O)/C=C/c2cccc(Cl)c2)CC1 the results were FXN GAA850 act inactive, APJ ag inactive, APJ antag inactive, CCR6 antagonist inactive, CXCR6 inh inactive, EBI2 antag 45.9, EBI2 antag conf inactive, EBI2 agonist inactive and bGal cs inactive.
Screening CC(=O)Nc1ccc(S(=O)(=O)N2CCC(C(=O)c3ccc(Cl)cc3)CC2)cc1 returned FXN GAA850 act inactive, APJ ag inactive, APJ antag inactive, CCR6 antagonist inactive, CXCR6 inh inactive, EBI2 antag 53.6, EBI2 antag conf inactive, EBI2 agonist inactive and bGal cs inactive.
CC(=O)N1CCOc2ccc(S(=O)(=O)N3CCC(C(=O)NCc4ccc(Cl)cc4)CC3)cc21 was read as FXN GAA850 act inactive, CXCR6 inh inactive, EBI2 antag 89.7, EBI2 antag conf 80.1, EBI2 agonist inactive and bGal cs inactive.
Screening COCCNC(=O)C1CCCN(C(=O)c2sc(-c3ccccc3)nc2C)CC1 (centres undefined) returned FXN GAA850 act inactive, CXCR6 inh inactive and EBI2 antag inactive.
Screening CC(=O)N1N=C(c2ccccc2)CC1c1cccc([N+](=O)[O-])c1 (centres undefined) returned FXN GAA850 act inactive, APJ ag inactive, APJ antag inactive, CCR6 antagonist inactive, CXCR6 inh inactive and EBI2 antag inactive.
O=C(CCNc1ccc(F)cc1)c1cc2ccccc2o1 was read as FXN GAA850 act inactive, APJ ag inactive, APJ antag inactive, CCR6 antagonist inactive, CXCR6 inh inactive and EBI2 antag inactive.
CSc1ccc(/C=C/c2ccc3cccc(O)c3n2)cc1 was read as FXN GAA850 act inactive, APJ ag inactive, APJ antag inactive, CCR6 antagonist inactive, CXCR6 inh inactive and EBI2 antag inactive.
For O=C(CCCOc1ccccc1)N1CCN(S(=O)(=O)c2ccccc2)CC1 the results were FXN GAA850 act inactive, APJ ag inactive, APJ antag inactive, CCR6 antagonist inactive, CXCR6 inh inactive, EBI2 antag 46, EBI2 antag conf inactive, EBI2 agonist inactive and bGal cs inactive.
Screening Nc1ccc(S(=O)(=O)c2ccc(N3CCOCC3)c(N)c2)cc1 returned FXN GAA850 act inactive, CXCR6 inh inactive and EBI2 antag inactive.
For CCN(CC(=O)Nc1c(F)cccc1F)C(=O)C1CC(=O)N(CCc2ccc(OC)c(OC)c2)C1 (centres undefined) the results were FXN GAA850 act inactive, APJ ag inactive, APJ antag inactive, CCR6 antagonist inactive, CXCR6 inh inactive and EBI2 antag inactive.
Screening CC(=O)N1CCOc2ccc(S(=O)(=O)N3CCC(C(=O)NCc4ccc(C)cc4)CC3)cc21 returned FXN GAA850 act inactive, APJ ag inactive, APJ antag inactive, CCR6 antagonist inactive, CXCR6 inh inactive, EBI2 antag 94.0, EBI2 antag conf 84.5, EBI2 agonist inactive and bGal cs inactive.
`CCOC(=O)N1CCN(C(=O)c2ccc3[nH]c(C)c(C)c3c2)CC1` gave FXN GAA850 act inactive, APJ ag inactive, APJ antag inactive, CCR6 antagonist inactive, CXCR6 inh inactive and EBI2 antag inactive.
For CC(=O)Nc1ccc(Oc2nc(-c3cccnc3)nc3sc4c(c23)CCCC4)cc1 the results were FXN GAA850 act inactive, APJ ag inactive, APJ antag inactive, CCR6 antagonist inactive, CXCR6 inh inactive and EBI2 antag inactive.
`Cc1onc(-c2ccccc2)c1-c1nnc(-c2ccccc2C(F)(F)F)o1` gave FXN GAA850 act inactive, APJ ag inactive, APJ antag inactive, CCR6 antagonist inactive, CXCR6 inh inactive and EBI2 antag inactive.
`CCOC(=O)C1CCN(C(=O)/C=C/c2ccc3c(c2)OCO3)CC1` gave FXN GAA850 act inactive, APJ ag inactive, APJ antag inactive, CCR6 antagonist inactive, CXCR6 inh inactive, EBI2 antag 55.8, EBI2 antag conf inactive, EBI2 agonist inactive and bGal cs inactive.
For COc1cccc(OC)c1OCCCN1CCC(Cc2ccccc2)CC1 the results were FXN GAA850 act inactive, APJ ag inactive, APJ antag inactive, CCR6 antagonist inactive, CXCR6 inh inactive and EBI2 antag inactive.
Screening O=C(NCc1cccnc1)OC1CC2CC1[C@H]1CCCCN1C2=O (some centres undefined) returned CXCR6 inh inactive and EBI2 antag inactive.
Screening CCc1ccc(CN(C)C(=O)c2cc(=O)c3ccccc3o2)cc1 returned FXN GAA850 act inactive, APJ ag inactive, APJ antag inactive, CCR6 antagonist inactive, CXCR6 inh inactive, EBI2 antag 86, EBI2 antag conf 65, EBI2 agonist inactive and bGal cs inactive.
`O=C(O)CC1(CC(=O)Nc2ccccc2Br)CCCC1` gave FXN GAA850 act inactive, APJ ag inactive, APJ antag inactive, CCR6 antagonist inactive, CXCR6 inh inactive and EBI2 antag inactive.
